From ChEMBL document CHEMBL1134661, “N-Benzylpolyamines as vectors of boron and fluorine for cancer therapy and imaging: synthesis and biological evaluation” (J Med Chem, 2001)

How the values were obtained:
Nucleic Acid = assay: DNA binding affinity (conc to decrease the fluorescence of the ethidium bromide-DNA complex by 50%); type: nucleic-acid assay, Bos taurus
3LL cell line [1] = assay: Effect on the growth of 3LL cells was evaluated using an MTT assay at 48 hour incubation; type: functional, cell-based; details: Mus musculus
CHO [2] = assay: Compound was tested for accumulation in CHO cells by HPLC at 50 uM dose; type: functional, Cricetulus griseus
Procedure, shortened: (§1)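 CHO or polyamine-transport-deficient CHO-MG cells (proline 2 µg/mL added for CHO-MG), RPMI 1640 with 10% FCS, 37 °C, 5% CO2; seeded at 5 × 10⁴ cells/mL, derivative added 24 h later for 24 h; trypsin/EDTA harvest, three PBS washes, sonication in 0.2 N perchloric acid; derivative measured by ion-pair reversed-phase HPLC with o-phthalaldehyde/N-acetylcysteine fluorescence; per mg protein (Folin); mean ± SD.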

3LL cell line [3] = assay: accumulation of compound in 3LL cells was measured with DFMO by HPLC at 10 uM dose; type: functional, Mus musculus
Procedure, shortened: (§2)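 3LL cells exposed 24 h to derivative, BSH or BPA, with or without prior 24 h incubation with 5 mM DFMO; intracellular drug measured by ion-pair reversed-phase HPLC with o-phthalaldehyde fluorescence, or cellular boron by ICP-AES, per mg protein; mean ± SD; Student's t-test, p < 0.01.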

3LL cell line [4] = assay: Effect on the growth of 3LL cells was evaluated using an MTT assay at 72 hour incubation; type: functional, cell-based; details: Mus musculus
3LL cell line [5] = assay: Effect on the growth of 3LL cells by DFMO pretreatment at 48 hr incubation; type: functional, cell-based; details: Mus musculus
Procedure, shortened: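 3LL cells given 5 mM DFMO 24 h after seeding for a 24 h preincubation, then 48 h with spermidine or derivative; MTT readout; growth expressed relative to cells treated with DFMO only; mean ± SEM.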

3LL cell line [6] = assay: accumulation of compound in 3LL cells was measured without DFMO by HPLC at 10 uM dose; type: functional, Mus musculus; procedure, shortened: as §2
3LL cell line [7] = assay: spermine levels in 3LL cells after the treatment of 10 uM of Compound; type: functional, cell-based; details: Mus musculus
Procedure, shortened: (§3)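 3LL cells incubated 24 h with derivative, some after 24 h pretreatment with 5 mM DFMO; perchloric acid extracts analyzed for putrescine, spermidine and spermine by ion-pair reversed-phase HPLC with o-phthalaldehyde post-column fluorescence, normalized to protein (Folin); mean ± SD.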

CHO [8] = assay: Compound was tested for accumulation in CHO cells by HPLC at 250 uM dose; type: functional, Cricetulus griseus; procedure, shortened: as §1
3LL cell line [9] = assay: accumulation of compound in 3LL cells was measured with DFMO by HPLC at 250 uM dose; type: functional, Mus musculus; procedure, shortened: as §2
CHO-MG = assay: Compound was tested for accumulation in CHO-MG cells by HPLC at 250 uM dose; type: functional, Cricetulus griseus; procedure, shortened: as §1
3LL cell line [10] = assay: accumulation of compound in 3LL cells was measured without DFMO by HPLC at 250 uM dose; type: functional, Mus musculus; procedure, shortened: as §2
3LL cell line [11] = assay: accumulation of compound in 3LL cells was measured with DFMO by HPLC at 50 uM dose; type: functional, Mus musculus; procedure, shortened: as §2
3LL cell line [12] = assay: accumulation of compound in 3LL cells was measured without DFMO by HPLC at 50 uM dose; type: functional, Mus musculus; procedure, shortened: as §2
3LL cell line [13] = assay: spermine levels in 3LL cells after the treatment of 250 uM of Compound; type: functional, cell-based; details: Mus musculus; procedure, shortened: as §3
3LL cell line [14] = assay: spermidine levels in 3LL cells after the treatment of 250 uM of Compound; type: functional, cell-based; details: Mus musculus; procedure, shortened: as §3

| IC50 (Nucleic Acid) | SMILES | IC50 (3LL cell line [1]) | Accumulation (CHO [2]) | Activity (3LL cell line [3]) | IC50 (3LL cell line [4]) | IC50 (3LL cell line [5]) | Activity (3LL cell line [6]) | Level (nM (mg of protein)-1) (3LL cell line [7]) | Accumulation (CHO [8]) | Activity (3LL cell line [9]) | Accumulation (CHO-MG) | Activity (3LL cell line [10]) | Activity (3LL cell line [11]) | Activity (3LL cell line [12]) | Level (nM (mg of protein)-1) (3LL cell line [13]) | Level (nM (mg of protein)-1) (3LL cell line [14]) |
| --- | --- | --- | --- | --- | --- | --- | --- | --- | --- | --- | --- | --- | --- | --- | --- | --- |
| 107 µM | Cl.NCCCCNCCCNCc1ccccc1 | 31 µM | 17.58 nM (mg of protein)-1 | 23.67 nM (mg of protein)-1 | 9.3 µM | 11.9 µM | 9 nM (mg of protein)-1 | 7.23 | – | – | – | – | – | – | – | – |
| 98 µM | NCCCCNCCCN [SPERMIDINE] | – | – | – | – | – | – | – | – | – | – | – | – | – | – | – |

More lines, now with the values behind:

| SMILES | IC50 (Nucleic Acid) | IC50 (3LL cell line [1]) | Accumulation (CHO [2]) | Activity (3LL cell line [3]) | IC50 (3LL cell line [4]) | IC50 (3LL cell line [5]) | Activity (3LL cell line [6]) | Level (nM (mg of protein)-1) (3LL cell line [7]) | Accumulation (CHO [8]) | Activity (3LL cell line [9]) | Accumulation (CHO-MG) | Activity (3LL cell line [10]) | Activity (3LL cell line [11]) | Activity (3LL cell line [12]) | Level (nM (mg of protein)-1) (3LL cell line [13]) | Level (nM (mg of protein)-1) (3LL cell line [14]) |
| --- | --- | --- | --- | --- | --- | --- | --- | --- | --- | --- | --- | --- | --- | --- | --- | --- |
| CC1(C)COB(c2cccc(CN(CCCN)CCCCN)c2)OC1.Cl | – | – | – | – | – | – | – | – | 5.65 nM (mg of protein)-1 | 3.93 nM (mg of protein)-1 | 3.71 nM (mg of protein)-1 | 4.52 nM (mg of protein)-1 | – | – | – | – |
| Cl.NCCCCN(CCCN)Cc1ccccc1 | 310 µM | > 1000 µM | – | 5.52 nM (mg of protein)-1 | > 1000 µM | > 100 µM | 2.59 nM (mg of protein)-1 | – | 13.64 nM (mg of protein)-1 | 5.46 nM (mg of protein)-1 | 5.55 nM (mg of protein)-1 | 6.11 nM (mg of protein)-1 | 6.92 nM (mg of protein)-1 | 4.92 nmol/mg protein | 8.64 | 4.15 |
| NCCCCN [PUTRESCINE] | > 11000 µM | – | – | – | – | – | – | – | – | – | – | – | – | – | – | – |
